This note sets out measurements from ChEMBL document CHEMBL2331438, “An efficient domino reaction in ionic liquid: synthesis and biological evaluation of some pyrano- and thiopyrano-fused heterocycles” (2013).

≈ marks a conversion by molar mass, not a printed value.

The subject of one assay is Candida albicans. Nature of the assay: Antifungal activity against Candida albicans MTCC 227 after 48 hrs by broth microdilution method. Type of assay: functional. (Broth dilution looks for growth in wells or tubes with falling amounts of substance.)
In another assay the test system is Vibrio cholerae. Nature of the assay: Antibacterial activity against Vibrio cholerae MTCC 3906 after 24 hrs by broth microdilution method. The format is functional.
A further assay concerns Clostridium tetani. Nature of the assay: Antibacterial activity against Clostridium tetani MTCC 449 after 24 hrs by broth microdilution method. The format is functional.
The test system of the next assay is Bacillus subtilis. Nature of the assay: Antibacterial activity against Bacillus subtilis MTCC 441 after 24 hrs by broth microdilution method. The format is functional.
For a further assay, the system named is Escherichia coli. Briefly: Antibacterial activity against Escherichia coli MTCC 443 after 24 hrs by broth microdilution method. The format is functional.
The next assay concerns Salmonella typhi. Nature of the assay: Antibacterial activity against Salmonella typhi MTCC 98 after 24 hrs by broth microdilution method. Type of assay: functional, Salmonella enterica subsp. enterica serovar Typhi.
Assay [1] is described as follows: Antioxidant activity assessed as ascorbic acid equivalent ferric ion reducing activity per 100 gram at 200 ug/ml by FRAP assay. The format is functional.
For assay [2], the system named is Mycobacterium tuberculosis. Briefly: Antimycobacterial activity against Mycobacterium tuberculosis H37Rv at 250 ug/ml. The format is functional. The procedure, abridged: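 M. tuberculosis H37Rv tested on L.J. (Löwenstein–Jensen) medium.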
Another assay deals with Streptococcus pneumoniae. Briefly: Antibacterial activity against Streptococcus pneumoniae MTCC 1936 after 24 hrs by broth microdilution method. Type of assay: functional.
For the next assay, the system named is Aspergillus fumigatus. Briefly: Antifungal activity against Aspergillus fumigatus MTCC 3008 after 48 hrs by broth microdilution method. Type of assay: functional.
[3] abbreviates: Salmonella enterica, MTCC 98, 24 h.

In the case of `Cc1nn(-c2ccccc2)c2c1[C@@H]1c3cc4cccc(C)c4nc3SC[C@@H]1C(C)(C)O2` (single isomer, unassigned), the MIC – broadly, the lowest concentration that inhibits growth of the organism – is over 1000 mg/L against Candida albicans (MTCC 227, 48 h); 125 mg/L (≈ 292 µM) against Vibrio cholerae (MTCC 3906, 24 h); 100 mg/L (≈ 234 µM) in the assay with Clostridium tetani (MTCC 449, 24 h); 250 mg/L (≈ 585 µM) with Bacillus subtilis (MTCC 441, 24 h); 200 mg/L (≈ 468 µM) against Escherichia coli (MTCC 443, 24 h); 100 mg/L (≈ 234 µM) against Salmonella typhi (setting [3]). Moreover, the minimal inhibitory concentration (MIC) against Streptococcus pneumoniae (MTCC 1936, 24 h) was 100 mg/L (≈ 234 µM); with Aspergillus fumigatus (MTCC 3008, 48 h), 1000 mg/L (≈ 2340 µM). Moreover, the Activity in [1] turned out to be 83.5 mmol. The inhibition (in general, the share of the control response that was lost under treatment) at 250 µg/mL in assay [2] worked out at 49%.

As for `Cc1nn(-c2cccc(Cl)c2)c2c1[C@@H]1c3c(ccc4c(C)cc(=O)oc34)OC[C@@H]1CO2`, the MIC in the assay with Candida albicans (MTCC 227, 48 h) is 1000 mg/L (≈ 2300 µM); in the assay with Vibrio cholerae (MTCC 3906, 24 h), 250 mg/L (≈ 575 µM); with Clostridium tetani (MTCC 449, 24 h) it was 62.5 mg/L (≈ 144 µM); with Bacillus subtilis (MTCC 441, 24 h), 200 mg/L (≈ 460 µM); in the assay on Escherichia coli (MTCC 443, 24 h), 100 mg/L (≈ 230 µM); with Salmonella typhi (setting [3]) it was 200 mg/L (≈ 460 µM). The MIC in the assay on Streptococcus pneumoniae (MTCC 1936, 24 h) was 62.5 mg/L (≈ 144 µM); against Aspergillus fumigatus (MTCC 3008, 48 h), 250 mg/L (≈ 575 µM). In addition, the Activity in [1] turned out to be 158 mmol. In [2], 250 µg/mL produced 19% inhibition.

In the case of `Cc1nn(-c2ccc([N+](=O)[O-])cc2)c2c1[C@@H]1c3c(ccc4c(C)cc(=O)oc34)OC[C@@H]1C(C)(C)O2`, the MIC in the assay with Candida albicans (MTCC 227, 48 h) is 250 mg/L (≈ 528 µM); with Vibrio cholerae (MTCC 3906, 24 h), 200 mg/L (≈ 422 µM); in the assay with Clostridium tetani (MTCC 449, 24 h), 200 mg/L (≈ 422 µM); against Bacillus subtilis (MTCC 441, 24 h), 200 mg/L (≈ 422 µM); with Escherichia coli (MTCC 443, 24 h), 200 mg/L (≈ 422 µM); in the assay on Salmonella typhi (setting [3]) it was 125 mg/L (≈ 264 µM). The MIC against Streptococcus pneumoniae (MTCC 1936, 24 h) was found to be 200 mg/L (≈ 422 µM); in the assay on Aspergillus fumigatus (MTCC 3008, 48 h), 500 mg/L (≈ 1060 µM). Also, in [1], the Activity came out at 138 mmol. In [2], this compound returned an inhibition at 250 µg/mL of 88%.

In the case of `CC1(C)S[C@@H]2[C@H](NC(=O)[C@H](N)c3ccccc3)C(=O)N2[C@H]1C(=O)O` [AMPICILLIN], the MIC was 100 mg/L (≈ 286 µM) in the assay on Vibrio cholerae (MTCC 3906, 24 h); 250 mg/L (≈ 715 µM) against Clostridium tetani (MTCC 449, 24 h); 250 mg/L (≈ 715 µM) in the assay on Bacillus subtilis (MTCC 441, 24 h); 100 mg/L (≈ 286 µM) in the assay on Escherichia coli (MTCC 443, 24 h); 100 mg/L (≈ 286 µM) in the assay with Salmonella typhi (setting [3]); 100 mg/L (≈ 286 µM) against Streptococcus pneumoniae (MTCC 1936, 24 h).

Take `Cc1nn(-c2ccccc2Cl)c2c1[C@@H]1c3c(ccc4c(C)cc(=O)oc34)OC[C@@H]1CO2`: the MIC against Candida albicans (MTCC 227, 48 h) amounted to 1000 mg/L (≈ 2300 µM); in the assay with Vibrio cholerae (MTCC 3906, 24 h), 250 mg/L (≈ 575 µM); with Clostridium tetani (MTCC 449, 24 h) it was 200 mg/L (≈ 460 µM); against Bacillus subtilis (MTCC 441, 24 h), 62.5 mg/L (≈ 144 µM); in the assay with Escherichia coli (MTCC 443, 24 h), 125 mg/L (≈ 287 µM); with Salmonella typhi (setting [3]) it was 100 mg/L (≈ 230 µM). Besides, the MIC was 100 mg/L (≈ 230 µM) against Streptococcus pneumoniae (MTCC 1936, 24 h) and over 1000 mg/L against Aspergillus fumigatus (MTCC 3008, 48 h). Also, in [1], the Activity amounted to 200 mmol. This compound yielded an inhibition at 250 µg/mL in [2] of 30%.

For the compound `Cc1nn(-c2cc(Cl)ccc2Cl)c2c1[C@@H]1c3c(ccc4c(C)cc(=O)oc34)OC[C@@H]1CO2`, the MIC against Candida albicans (MTCC 227, 48 h) amounted to 250 mg/L (≈ 533 µM); with Vibrio cholerae (MTCC 3906, 24 h) it was 100 mg/L (≈ 213 µM); in the assay on Clostridium tetani (MTCC 449, 24 h), 250 mg/L (≈ 533 µM); in the assay on Bacillus subtilis (MTCC 441, 24 h), 200 mg/L (≈ 426 µM); in the assay on Escherichia coli (MTCC 443, 24 h) it was 125 mg/L (≈ 266 µM); in the assay with Salmonella typhi (setting [3]), 250 mg/L (≈ 533 µM). In addition, the MIC is 200 mg/L (≈ 426 µM) in the assay with Streptococcus pneumoniae (MTCC 1936, 24 h) and over 1000 mg/L against Aspergillus fumigatus (MTCC 3008, 48 h). Further, in [1], the Activity is 184 mmol. For the same compound, at 250 µg/mL the inhibition in [2] was 28%.

Turning to GENTAMICIN, the MIC with Vibrio cholerae was determined as 5 mg/L; in the assay on Clostridium tetani it was 5 mg/L; with Bacillus subtilis it was 1 mg/L; with Escherichia coli it was 0.05 mg/L; in the assay with Salmonella typhi (Salmonella enterica subsp. enterica serovar Typhi) it was 5 mg/L; against Streptococcus pneumoniae, 0.5 mg/L.

With `O=C(N[C@H](CO)[C@H](O)c1ccc([N+](=O)[O-])cc1)C(Cl)Cl` [CHLORAMPHENICOL], the minimal inhibitory concentration (MIC) against Vibrio cholerae (MTCC 3906, 24 h) came to 50 mg/L (≈ 155 µM); with Clostridium tetani (MTCC 449, 24 h), 50 mg/L (≈ 155 µM); against Bacillus subtilis (MTCC 441, 24 h), 50 mg/L (≈ 155 µM); with Escherichia coli (MTCC 443, 24 h), 50 mg/L (≈ 155 µM); in the assay with Salmonella typhi (setting [3]), 50 mg/L (≈ 155 µM); with Streptococcus pneumoniae (MTCC 1936, 24 h), 50 mg/L (≈ 155 µM).

As to `Cc1nn(-c2cc(Cl)ccc2Cl)c2c1[C@@H]1c3c(ccc4c(C)cc(=O)oc34)OC[C@@H]1C(C)(C)O2`, the MIC amounted to 500 mg/L (≈ 1010 µM) in the assay with Candida albicans (MTCC 227, 48 h); 100 mg/L (≈ 201 µM) against Bacillus subtilis (MTCC 441, 24 h); 100 mg/L (≈ 201 µM) against Escherichia coli (MTCC 443, 24 h); 100 mg/L (≈ 201 µM) against Streptococcus pneumoniae (MTCC 1936, 24 h); 500 mg/L (≈ 1010 µM) with Aspergillus fumigatus (MTCC 3008, 48 h). In addition, in assay [1], the Activity is 187 mmol.

Regarding `O=C(O)c1cn(C2CC2)c2cc(N3CCNCC3)c(F)cc2c1=O` [CIPROFLOXACIN], the MIC against Vibrio cholerae (MTCC 3906, 24 h) was 25 mg/L (≈ 75.4 µM); against Escherichia coli (MTCC 443, 24 h), 25 mg/L (≈ 75.4 µM); against Salmonella typhi (setting [3]), 25 mg/L (≈ 75.4 µM); in the assay on Streptococcus pneumoniae (MTCC 1936, 24 h), 50 mg/L (≈ 151 µM).

On to `CCn1cc(C(=O)O)c(=O)c2cc(F)c(N3CCNCC3)cc21` [NORFLOXACIN], for which the MIC in the assay on Vibrio cholerae (MTCC 3906, 24 h) is 10 mg/L (≈ 31.3 µM); with Clostridium tetani (MTCC 449, 24 h), 50 mg/L (≈ 157 µM); in the assay with Bacillus subtilis (MTCC 441, 24 h) it was 100 mg/L (≈ 313 µM); against Escherichia coli (MTCC 443, 24 h), 10 mg/L (≈ 31.3 µM); in the assay with Salmonella typhi (setting [3]), 10 mg/L (≈ 31.3 µM); against Streptococcus pneumoniae (MTCC 1936, 24 h) it was 10 mg/L (≈ 31.3 µM).

As for NYSTATIN, the MIC against Candida albicans and with Aspergillus fumigatus was 100 mg/L each time.
